Test results: ChEMBL document CHEMBL1122190, “Mammary tumor inhibiting effect of 3,3'-diacetoxy-alpha, beta-dialkylstilbenes and of related stilbene oxides” (1982)

What was measured:
Mus musculus [1] = test: Effect on estrogen and progesterone receptors positive hormone-dependent postmenopausal human mammary carcinoma tumor growth in nude mice at 3.0 mg/kg/day; assay type: functional
Summary of the method: (§1)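 Nude mice carried serially transplanted hormone-dependent human mammary carcinoma. Compounds in olive oil were given sc 6 times a week for 4-5 weeks. Two tumor diameters were measured weekly, and size at treatment start was set as 1. Tumor size was averaged after 5 weeks of therapy.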

[2] = system: Estrogen receptor (Bos taurus); test: In vitro relative binding affinity for Estrogen receptor compared to [3H]estradiol
[3] = molecular target: T1, Estrogen receptor (Mus musculus) (UniProt O08537+P19785); test: Percent inhibition of estrone-stimulated uterine growth in immature mouse at 100 ug dose; assay type: functional
Summary of the method: (§2)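 Dorfman uterine weight test in immature female NMRI mice, ten per group, 20 days old and 10-12 g at start. Compounds were given in olive oil sc once daily for 3 days. Mice were killed 24 h after the last injection, and uteri were removed, dried at 100 °C for 24 h and weighed.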

[4] = molecular target: T1, Estrogen receptor (Mus musculus); test: Uterotrophic activity in mice at 100 ug dose; assay type: functional, tissue-based; conditions: Uterus; summary of the method: as §2
[5] = molecular target: T1, Estrogen receptor (Mus musculus); test: Antiuterotrophic activity in mice at 50 ug dose; assay type: functional; summary of the method: as §2
[6] = molecular target: T1, Estrogen receptor (Mus musculus); test: Percent inhibition of estrone-stimulated uterine growth in immature mouse at 5 ug dose; assay type: functional; summary of the method: as §2
[7] = molecular target: T1, Estrogen receptor (Mus musculus); test: Percent inhibition of estrone-stimulated uterine growth in immature mouse at 50 ug dose; assay type: functional; summary of the method: as §2
[8] = molecular target: T1, Estrogen receptor (Mus musculus); test: Uterotrophic activity in mice at 1000 ug dose; assay type: functional, tissue-based; conditions: Uterus
Summary of the method: (§3)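 Dorfman uterine weight test in immature female NMRI mice (20 days old at start, 10-12 g; ten per group). Compound given sc daily in olive oil for 3 days. Animals killed 24 h after last injection; uteri removed, dried at 100 °C for 24 h and weighed.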

[9] = molecular target: T1, Estrogen receptor (Mus musculus); test: Antiuterotrophic activity in mice at 100 ug dose; assay type: functional; summary of the method: as §2
[10] = molecular target: T1, Estrogen receptor (Mus musculus); test: Uterotrophic activity in mice at 10 ug dose; assay type: functional, tissue-based; conditions: Uterus; summary of the method: as §2
[11] = molecular target: T1, Estrogen receptor (Mus musculus); test: Antiuterotrophic activity in mice at 5 ug dose; assay type: functional; summary of the method: as §2
Mus musculus [12] = test: Effect on estrogen and progesterone receptors positive hormone-dependent postmenopausal human mammary carcinoma tumor growth in nude mice at 2.8 mg/kg/day; assay type: functional; summary of the method: as §1
[13] = molecular target: T1, Estrogen receptor (Mus musculus); conditions: Uterus
[14] = molecular target: T1, Estrogen receptor (Mus musculus); test: Antiuterotrophic activity in mice at 250 ug dose; assay type: functional; summary of the method: as §2
[15] = molecular target: T1, Estrogen receptor (Mus musculus); test: Percent inhibition of estrone-stimulated uterine growth in immature mouse at 250 ug dose; assay type: functional; summary of the method: as §2
[16] = molecular target: T1, Estrogen receptor (Mus musculus); test: Percent inhibition of estrone-stimulated uterine growth in immature mouse at 25 ug dose; assay type: functional; summary of the method: as §2
[17] = molecular target: T1, Estrogen receptor (Mus musculus); test: Antiuterotrophic activity in mice at 25 ug dose; assay type: functional; summary of the method: as §2
Mus musculus [18] = test: Effect on estrogen and progesterone receptors positive hormone-dependent postmenopausal human mammary carcinoma tumor growth in nude mice at 2.4 mg/kg/day; assay type: functional; summary of the method: as §1
[19] = molecular target: T1, Estrogen receptor (Mus musculus); test: Uterotrophic activity in mice at 500 ug dose; assay type: functional, tissue-based; conditions: Uterus; summary of the method: as §3
[20] = molecular target: T1, Estrogen receptor (Mus musculus); test: Uterotrophic activity in mice at 5 ug dose; assay type: functional, tissue-based; conditions: Uterus; summary of the method: as §3
[21] = molecular target: T1, Estrogen receptor (Mus musculus); test: Uterotrophic activity in mice at 50 ug dose; assay type: functional, tissue-based; conditions: Uterus; summary of the method: as §3

T1 sequence (O08537 whole entry, looked up): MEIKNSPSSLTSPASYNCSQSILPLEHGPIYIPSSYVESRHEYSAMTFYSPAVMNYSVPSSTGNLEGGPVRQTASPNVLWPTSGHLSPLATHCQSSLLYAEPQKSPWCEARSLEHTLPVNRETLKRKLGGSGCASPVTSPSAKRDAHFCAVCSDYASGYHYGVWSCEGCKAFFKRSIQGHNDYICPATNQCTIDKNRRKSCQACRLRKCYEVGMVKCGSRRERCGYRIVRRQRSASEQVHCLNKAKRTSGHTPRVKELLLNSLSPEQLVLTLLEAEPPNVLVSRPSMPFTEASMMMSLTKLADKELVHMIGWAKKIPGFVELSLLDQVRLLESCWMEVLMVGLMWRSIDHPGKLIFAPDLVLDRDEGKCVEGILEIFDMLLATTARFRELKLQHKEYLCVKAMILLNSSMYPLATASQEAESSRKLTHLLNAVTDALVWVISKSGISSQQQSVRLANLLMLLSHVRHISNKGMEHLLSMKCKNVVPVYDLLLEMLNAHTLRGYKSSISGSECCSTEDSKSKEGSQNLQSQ
T1 sequence (P19785 whole entry, looked up): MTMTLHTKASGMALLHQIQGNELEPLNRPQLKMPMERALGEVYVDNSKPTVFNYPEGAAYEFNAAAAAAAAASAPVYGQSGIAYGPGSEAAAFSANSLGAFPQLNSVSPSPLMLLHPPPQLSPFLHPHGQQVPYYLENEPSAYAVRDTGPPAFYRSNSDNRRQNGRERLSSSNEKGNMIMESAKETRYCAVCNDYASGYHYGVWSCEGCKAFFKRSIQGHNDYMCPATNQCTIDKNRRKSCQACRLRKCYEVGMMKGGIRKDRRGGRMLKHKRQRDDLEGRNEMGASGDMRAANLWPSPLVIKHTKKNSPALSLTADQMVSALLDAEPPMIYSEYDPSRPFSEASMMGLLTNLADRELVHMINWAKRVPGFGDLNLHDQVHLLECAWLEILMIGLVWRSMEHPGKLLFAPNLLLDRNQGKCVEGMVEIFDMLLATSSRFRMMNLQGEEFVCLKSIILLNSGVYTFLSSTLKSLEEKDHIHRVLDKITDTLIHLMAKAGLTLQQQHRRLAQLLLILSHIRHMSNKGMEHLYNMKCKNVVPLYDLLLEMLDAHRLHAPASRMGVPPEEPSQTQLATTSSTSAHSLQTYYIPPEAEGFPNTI

RBA [2] [%]	inhibition [3] [%]	Effect [4]	inhibition [6] [%]	Effect [9]	Effect [10]	Effect [11]	inhibition [16] [%]	Effect [17]	Effect [19]	SMILES	Tumor size (Mus musculus [1])	Tumor size (Mus musculus [12])	other results
0.6										CCCC/C(=C(/CCCC)c1cccc(OC(C)=O)c1)c1cccc(OC(C)=O)c1	4.1		
0.8	0.4	34.3	38.8	42.4	19.8	32.4				CCCCC1(c2cccc(OC(C)=O)c2)OC1(CCCC)c1cccc(OC(C)=O)c1 (stereo unspecified)	3.37		Effect [5]: 42; inhibition [7]: 2.2%; Effect [8]: 35.5
1.3										CCC/C(=C(/CCC)c1cccc(OC(C)=O)c1)c1cccc(OC(C)=O)c1		2.32	
										C[C@]12CC[C@@H]3c4ccc(O)cc4CC[C@H]3[C@@H]1CCC2=O			Effect [13]: 40.7
0.8	33.4	15	17.4	32.6	17	37.9	23	36.1	20.6	CC(=O)Oc1cccc(C2(C)OC2(C)c2cccc(OC(C)=O)c2)c1 (stereo unspecified)			Effect [14]: 33.1; inhibition [15]: 31.7%; Tumor size (Mus musculus [18]): 2.72
1.7	0	31.1	15.6	39.4		34.1	7.8	36.3	33.3	CCCC1(c2cccc(OC(C)=O)c2)OC1(CCC)c1cccc(OC(C)=O)c1 (stereo unspecified)		1.85	Effect [20]: 21.8; Effect [21]: 22.1
